These results are taken from ChEMBL document CHEMBL3351665, “Synthesis and evaluation of benzimidazole carbamates bearing indole moieties for antiproliferative and antitubulin activities” (Eur J Med Chem, 2014).

SMILES strings stand for the structures. Active and inactive are the calls of the source. The rule behind the calls is not given here. Some results are limits rather than exact numbers.

Test [1] can be described thus: Growth inhibition of human SGC7901 cells after 72 hrs by MTT assay. The class given is functional, cell-based. Conditions: SGC-7901, 72 h. Summed up: (§1)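 Cells grown in RPMI-1640 with 10% FBS, penicillin/streptomycin, 37 °C, 5% CO2; seeded 1-3 × 10^4/well, treated 24 h later in triplicate wells for 72 h. MTT (5 mg/mL) added in fresh medium for 4 h, formazan dissolved in DMSO, OD490 read; IC50 = concentration reducing absorbance by 50% versus vehicle-treated wells; triplicate experiments.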

A short description of test [2]: Growth inhibition of human HT1080 cells after 72 hrs by MTT assay. Conditions: HT-1080, 72 h. The class given is functional, cell-based. The method, boiled down:
as §1
In general terms: Tetrazolium assays rely on reduction of a dye to a coloured formazan, in cell work by metabolically active cells.

In the next test the test system is A549. The experiment in a line: Growth inhibition of human A549 cells after 72 hrs by MTT assay. The class given is functional, cell-based. Conditions: A549, 72 h. Summed up:
as §1

In test [3] the target is T1, Tubulin (Homo sapiens) (UniProt P68371+Q9H4B7+P0DPH7+P68366+Q13509+Q71U36+P04350+Q3ZCM7+P07437+P68363+Q9BQE3+Q6PEY2+Q13885+Q9BVA1+Q9BUF5). In words: Induction of distortions in tubulin assembly in human HT1080 cells assessed as abnormal mitotic spindle formation at 2 fold IC50 level incubated for 48 hrs by immunofluorescence staining based fluorescence microscopy. It is filed as cell-based. Conditions: HT-1080. The method, boiled down: (§2)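 Fixed in 4% formaldehyde/PBS 30 min at -20 °C, permeabilised with 0.1% Triton X-100, blocked in 5% BSA. Stained with α-tubulin primary (1:100, overnight 4 °C) and FITC anti-mouse secondary (1:1000, 3 h 37 °C), DAPI nuclei; fluorescence microscopy.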

Another test concerns the target Tubulin (Bos taurus) (UniProt Q6B856+Q862L2+Q862F3). The experiment in a line: (§3) Inhibition of bovine brain tubulin polymerization incubated for 90 mins by fluorescence-based assay. The method, boiled down: (§4)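 Fluorescence kit assay with purified bovine tubulin resuspended in ice-cold G-PEM (80 mM PIPES, 2 mM MgCl2, 0.5 mM EGTA, 1 mM GTP, 20% glycerol) and added to drug or DMSO vehicle. Reaction started by warming from 4 °C to 37 °C.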

For another test, the target named is Tubulin (Bos taurus, UniProt Q6B856+Q862L2+Q862F3). Described as §3. The method, boiled down: as §4
Test [4] concerns the target T1, Tubulin (Homo sapiens). The experiment in a line: Induction of distortions in tubulin assembly in human SGC7901 cells assessed as abnormal mitotic spindle formation at 2 fold IC50 level incubated for 48 hrs by immunofluorescence staining based fluorescence microscopy. It is filed as cell-based. Conditions: SGC-7901. The method, boiled down: as §2

One may read the IC50 as the point on the concentration scale where inhibition reaches its midpoint. A lower IC50 goes with higher potency. As to `COC(=O)Nc1nc2cc([S+]([O-])c3c[nH]c4ccc(C#N)cc34)ccc2[nH]1` (stereo not drawn), the values for the IC50 (in test [1]; in test [2]; in the test with A549) were above 10 µM, 9.43 µM and above 10 µM, respectively.
Consider `COC(=O)Nc1nc2cc(Sc3c(C)[nH]c4ccccc34)ccc2[nH]1`, for which the IC50 in test [1] came to 0.51 µM; in test [2], 0.97 µM; in the test on A549, 0.83 µM.
In the same order, the values of `COC(=O)Nc1nc2cc(Sc3c[nH]c4ccccc34)ccc2[nH]1` are 2.62 µM, 0.88 µM and 0.39 µM.
The matching figures for `COC(=O)Nc1nc2cc([S+]([O-])c3c(C)[nH]c4ccc(F)cc34)ccc2[nH]1` (stereo not drawn): 3.51 µM, above 10 µM and 3.27 µM.
In the same order, the values of `COC(=O)Nc1nc2cc([S+]([O-])c3c(C)[nH]c4ccc(Cl)cc34)ccc2[nH]1` (stereo not drawn) are above 10 µM, above 10 µM and above 10 µM.
`COC(=O)Nc1nc2cc([Se]c3c(C)[nH]c4ccc(Cl)cc34)ccc2[nH]1`: the IC50 in test [1] was above 10 µM; in test [2], above 10 µM; in the test on A549, 2.98 µM.
In the case of `COC(=O)Nc1nc2cc(Sc3c(C)[nH]c4ccc(F)cc34)ccc2[nH]1`, the IC50 in test [1] turned out to be 1.2 µM; in test [2], 3.27 µM; with A549 it was 2.52 µM.
In the same order, the values of `COC(=O)Nc1nc2cc([S+]([O-])c3c[nH]c4ccc(Br)cc34)ccc2[nH]1` (stereo not drawn) are 5.19 µM, above 10 µM and above 10 µM.
In the same order, the values of `COC(=O)Nc1nc2cc([Se]c3c(C)[nH]c4ccc(F)cc34)ccc2[nH]1` are 1.12 µM, 1.69 µM and 1.15 µM.
In the same order, the values of `COC(=O)Nc1nc2cc([S+]([O-])c3c[nH]c4ccccc34)ccc2[nH]1` (stereo not drawn) are 3.96 µM, 5.24 µM and 6.23 µM.
Regarding `COC(=O)Nc1nc2cc([Se]c3c(C)[nH]c4ccccc34)ccc2[nH]1`, the figures for the IC50 (in test [1]; in test [2]; with A549) were 0.23 µM, 0.27 µM and 3.83 µM, respectively.
For the molecule `COC(=O)Nc1nc2cc(S(=O)(=O)c3c[nH]c4ccc(C#N)cc34)ccc2[nH]1`, the IC50 (in test [1]; in test [2]; in the test on A549) was above 10 µM throughout.
Turning to `COC(=O)Nc1nc2cc(Sc3c(C)[nH]c4ccc(Cl)cc34)ccc2[nH]1`, the IC50 in test [1] worked out at 3.38 µM; in test [2], 4.13 µM; in the test on A549 it was 7.33 µM.
As to `COC(=O)Nc1nc2cc([Se]c3c[nH]c4ccccc34)ccc2[nH]1`, the IC50 amounted to 0.098 µM in test [1], 0.13 µM in test [2], 3.6 µM against Tubulin and 0.15 µM in the test with A549. For the same molecule, the result on Tubulin (Homo sapiens) [3] and on Tubulin (Homo sapiens) [4] was Active. In addition, the inhibition entry on Tubulin (Bos taurus) was “Dose-dependent effect”.
Take `COC(=O)Nc1nc2cc(S(=O)(=O)c3c(C)[nH]c4ccc(Cl)cc34)ccc2[nH]1`: the IC50 (in test [1]; in test [2]; with A549) was above 10 µM each time.
On to `COC(=O)Nc1nc2cc([S+]([O-])c3c(C)[nH]c4ccccc34)ccc2[nH]1` (stereo not drawn), for which the IC50 in test [1] is 9.93 µM; in test [2], 9.85 µM; in the test on A549 it was 7.98 µM.
In the same order, the values of `COC(=O)Nc1nc2cc(S(=O)(=O)c3c(C)[nH]c4ccccc34)ccc2[nH]1` are above 10 µM, above 10 µM and above 10 µM.
The matching figures for `COC(=O)Nc1nc2cc(S(=O)(=O)c3c(C)[nH]c4ccc(F)cc34)ccc2[nH]1`: 4.18 µM, above 10 µM and 9.08 µM.
The matching figures for `COC(=O)Nc1nc2cc(S(=O)(=O)c3c[nH]c4ccccc34)ccc2[nH]1`: 1.26 µM, 2.01 µM and 4.21 µM.
On to `COC(=O)Nc1nc2cc(Sc3c[nH]c4ccc(C#N)cc34)ccc2[nH]1`, for which the IC50 in test [1] was 0.12 µM; in test [2], 0.62 µM; in the test with A549, 5.14 µM.
In the same order, the values of `COC(=O)Nc1nc2cc(S(=O)(=O)c3c[nH]c4ccc(Br)cc34)ccc2[nH]1` are 7.44 µM, 3.18 µM and 7.42 µM.
The matching figures for `COC(=O)Nc1nc2cc([Se]c3c[nH]c4ccc(Br)cc34)ccc2[nH]1`: 2.15 µM, 2.75 µM and 2.21 µM.
The matching figures for `COC(=O)Nc1nc2cc([Se]c3c[nH]c4ccc(C#N)cc34)ccc2[nH]1`: 1.11 µM, 0.95 µM and 5.07 µM.
As to `COC(=O)Nc1nc2cc(Sc3c[nH]c4ccc(Br)cc34)ccc2[nH]1`, the IC50 in test [1] turned out to be 2.12 µM; in test [2], 1.33 µM; at Tubulin, 8.2 µM; in the test with A549, 1.19 µM. For the same molecule, at Tubulin (Bos taurus), the inhibition result was “Dose-dependent effect”.
For the molecule `COC(=O)Nc1nc2cc(C(=O)c3cccs3)ccc2[nH]1` [NOCODAZOLE], the IC50 in test [1] amounted to 0.08 µM; in test [2], 0.14 µM; in the test with A549, 0.12 µM. Besides, the outcome on Tubulin (Homo sapiens) [3] and at Tubulin (Homo sapiens) [4] was Active.
